Test results reported in ChEMBL document CHEMBL1147809, “Tumor-cell-targeted methionine-enkephalin analogues containing unnatural amino acids: design, synthesis, and in vitro antitumor activity” (2006).

test system: HeLa; assay: Antiproliferative activity against human HeLa cell line at 1000 uM relative to control; format: functional
Procedure, shortened: (§1)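 Cells from ATCC grown as monolayers in DMEM with 10% FBS, 2 mM glutamine, penicillin/streptomycin, 37 °C, 5% CO2. Seeded at 2 × 10^4 cells/mL, and after 24 h the medium was replaced with fresh medium containing compound (water/10% DMSO stock, PBS working dilutions 10^-3 to 10^-6 M). Exposure was 72 h, then MTT read-out. Growth % = (A_peptide − A_blank)/(A_control − A_blank) × 100, with inhibition taken relative to untreated cells. Values are means of three experiments run in triplicate.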

Row | SMILES | inhibition at 1000 µM [%]
1 | N[C@@H](Cc1ccc(O)cc1)C(=O)N[C@H](C(=O)NCC(=O)O)C1C2CC3CC(C2)CC1C3 (stereo not given in full) | 28.2

test system: HBL; assay: Antiproliferative activity against human HBL cell line at 10 uM relative to control; format: functional; procedure, shortened: as §1

Row | SMILES | inhibition at 10 µM [%]
2 | N[C@@H](Cc1ccc(O)cc1)C(=O)N[C@H](C(=O)NCC(=O)O)C1C2CC3CC(C2)CC1C3 (stereo not given in full) | 2.9

test system: HBL; assay: Antiproliferative activity against human HBL cell line at 100 uM relative to control; format: functional; procedure, shortened: as §1

Row | SMILES | inhibition at 100 µM [%]
3 | N[C@@H](Cc1ccc(O)cc1)C(=O)N[C@H](C(=O)NCC(=O)O)C1C2CC3CC(C2)CC1C3 (stereo not given in full) | 5.9

test system: HBL; assay: Antiproliferative activity against human HBL cell line at 1000 uM relative to control; format: functional; procedure, shortened: as §1

Row | SMILES | inhibition at 1000 µM [%]
4 | N[C@@H](Cc1ccc(O)cc1)C(=O)N[C@H](C(=O)NCC(=O)O)C1C2CC3CC(C2)CC1C3 (stereo not given in full) | 17.9

test system: HT-29; assay: Antiproliferative activity against human HT29 cell line at 10 uM relative to control; format: functional; procedure, shortened: as §1

Row | SMILES | inhibition at 10 µM [%]
5 | N[C@@H](Cc1ccc(O)cc1)C(=O)N[C@H](C(=O)NCC(=O)O)C1C2CC3CC(C2)CC1C3 (stereo not given in full) | 7.4

test system: HT-29; assay: Antiproliferative activity against human HT29 cell line at 100 uM relative to control; format: functional; procedure, shortened: as §1

Row | SMILES | inhibition at 100 µM [%]
6 | N[C@@H](Cc1ccc(O)cc1)C(=O)N[C@H](C(=O)NCC(=O)O)C1C2CC3CC(C2)CC1C3 (stereo not given in full) | 9.5

test system: HT-29; assay: Antiproliferative activity against human HT29 cell line at 1000 uM relative to control; format: functional; procedure, shortened: as §1

Row | SMILES | inhibition at 1000 µM [%]
7 | N[C@@H](Cc1ccc(O)cc1)C(=O)N[C@H](C(=O)NCC(=O)O)C1C2CC3CC(C2)CC1C3 (stereo not given in full) | 15.7

test system: SW-620; assay: Antiproliferative activity against human SW620 cell line at 10 uM relative to control; format: functional; procedure, shortened: as §1

Row | SMILES | inhibition at 10 µM [%]
8 | N[C@@H](Cc1ccc(O)cc1)C(=O)N[C@H](C(=O)NCC(=O)O)C1C2CC3CC(C2)CC1C3 (stereo not given in full) | 20.4

test system: SW-620; assay: Antiproliferative activity against human SW620 cell line at 100 uM relative to control; format: functional; procedure, shortened: as §1

Row | SMILES | inhibition at 100 µM [%]
9 | N[C@@H](Cc1ccc(O)cc1)C(=O)N[C@H](C(=O)NCC(=O)O)C1C2CC3CC(C2)CC1C3 (stereo not given in full) | 14.4

test system: SW-620; assay: Antiproliferative activity against human SW620 cell line at 1000 uM relative to control; format: functional; procedure, shortened: as §1

Row | SMILES | inhibition at 1000 µM [%]
10 | N[C@@H](Cc1ccc(O)cc1)C(=O)N[C@H](C(=O)NCC(=O)O)C1C2CC3CC(C2)CC1C3 (stereo not given in full) | 23.4

test system: Caco-2; assay: Antiproliferative activity against human Caco-2 cell line at 10 uM relative to control; format: functional; procedure, shortened: as §1

Row | SMILES | inhibition at 10 µM [%]
11 | N[C@@H](Cc1ccc(O)cc1)C(=O)N[C@H](C(=O)NCC(=O)O)C1C2CC3CC(C2)CC1C3 (stereo not given in full) | 4.2

test system: Caco-2; assay: Antiproliferative activity against human Caco-2 cell line at 100 uM relative to control; format: functional; procedure, shortened: as §1

Row | SMILES | inhibition at 100 µM [%]
12 | N[C@@H](Cc1ccc(O)cc1)C(=O)N[C@H](C(=O)NCC(=O)O)C1C2CC3CC(C2)CC1C3 (stereo not given in full) | 6.4

test system: Caco-2; assay: Antiproliferative activity against human Caco-2 cell line at 1000 uM relative to control; format: functional; procedure, shortened: as §1

Row | SMILES | inhibition at 1000 µM [%]
13 | N[C@@H](Cc1ccc(O)cc1)C(=O)N[C@H](C(=O)NCC(=O)O)C1C2CC3CC(C2)CC1C3 (stereo not given in full) | 6.2

test system: MCF7; assay: Antiproliferative activity against human MCF7 cell line at 1000 uM relative to control; format: functional; procedure, shortened: as §1

Row | SMILES | inhibition at 1000 µM [%]
14 | N[C@@H](Cc1ccc(O)cc1)C(=O)N[C@H](C(=O)NCC(=O)O)C1C2CC3CC(C2)CC1C3 (stereo not given in full) | 21.2

test system: HEp-2; assay: Antiproliferative activity against human HEp2 cell line at 10 uM relative to control; format: functional; procedure, shortened: as §1

Row | SMILES | inhibition at 10 µM [%]
15 | N[C@@H](Cc1ccc(O)cc1)C(=O)N[C@H](C(=O)NCC(=O)O)C1C2CC3CC(C2)CC1C3 (stereo not given in full) | 2

test system: HEp-2; assay: Antiproliferative activity against human HEp2 cell line at 100 uM relative to control; format: functional; procedure, shortened: as §1

Row | SMILES | inhibition at 100 µM [%]
16 | N[C@@H](Cc1ccc(O)cc1)C(=O)N[C@H](C(=O)NCC(=O)O)C1C2CC3CC(C2)CC1C3 (stereo not given in full) | 18.8

test system: HEp-2; assay: Antiproliferative activity against human HEp2 cell line at 1000 uM relative to control; format: functional; procedure, shortened: as §1

Row | SMILES | inhibition at 1000 µM [%]
17 | N[C@@H](Cc1ccc(O)cc1)C(=O)N[C@H](C(=O)NCC(=O)O)C1C2CC3CC(C2)CC1C3 (stereo not given in full) | 26.7

test system: HeLa; assay: Antiproliferative activity against human HeLa cell line at 10 uM relative to control; format: functional; procedure, shortened: as §1

Row | SMILES | inhibition at 10 µM [%]
18 | N[C@@H](Cc1ccc(O)cc1)C(=O)N[C@H](C(=O)NCC(=O)O)C1C2CC3CC(C2)CC1C3 (stereo not given in full) | 7.3

test system: HeLa; assay: Antiproliferative activity against human HeLa cell line at 100 uM relative to control; format: functional; procedure, shortened: as §1

Row | SMILES | inhibition at 100 µM [%]
19 | N[C@@H](Cc1ccc(O)cc1)C(=O)N[C@H](C(=O)NCC(=O)O)C1C2CC3CC(C2)CC1C3 (stereo not given in full) | 9.9

test system: SW-620; assay: Antiproliferative activity against human SW620 cell line at 1 uM relative to control; format: functional; procedure, shortened: as §1

Row | SMILES | inhibition at 1 µM [%]
20 | N[C@@H](Cc1ccc(O)cc1)C(=O)N[C@H](C(=O)NCC(=O)O)C1C2CC3CC(C2)CC1C3 (stereo not given in full) | 13.6

test system: Caco-2; assay: Antiproliferative activity against human Caco-2 cell line at 1 uM relative to control; format: functional; procedure, shortened: as §1

Row | SMILES | inhibition at 1 µM [%]
21 | N[C@@H](Cc1ccc(O)cc1)C(=O)N[C@H](C(=O)NCC(=O)O)C1C2CC3CC(C2)CC1C3 (stereo not given in full) | 2.2

test system: HEp-2; assay: Antiproliferative activity against human HEp2 cell line at 1 uM relative to control; format: functional; procedure, shortened: as §1

Row | SMILES | inhibition at 1 µM [%]
22 | N[C@@H](Cc1ccc(O)cc1)C(=O)N[C@H](C(=O)NCC(=O)O)C1C2CC3CC(C2)CC1C3 (stereo not given in full) | 2.7

test system: HeLa; assay: Antiproliferative activity against human HeLa cell line at 1 uM relative to control; format: functional; procedure, shortened: as §1

Row | SMILES | inhibition at 1 µM [%]
23 | N[C@@H](Cc1ccc(O)cc1)C(=O)N[C@H](C(=O)NCC(=O)O)C1C2CC3CC(C2)CC1C3 (stereo not given in full) | 9.8

test system: HBL; assay: Antiproliferative activity against human HBL cell line at 1 uM relative to control; format: functional; procedure, shortened: as §1

Row | SMILES | inhibition at 1 µM [%]
24 | N[C@@H](Cc1ccc(O)cc1)C(=O)N[C@H](C(=O)NCC(=O)O)C1C2CC3CC(C2)CC1C3 (stereo not given in full) | 1.6

test system: HT-29; assay: Antiproliferative activity against human HT29 cell line at 1 uM relative to control; format: functional; procedure, shortened: as §1

Row | SMILES | inhibition at 1 µM [%]
25 | N[C@@H](Cc1ccc(O)cc1)C(=O)N[C@H](C(=O)NCC(=O)O)C1C2CC3CC(C2)CC1C3 (stereo not given in full) | 5.4
